Reference: ChEMBL document CHEMBL4017535 (J Med Chem, 2017)

Experiments:
[1] = target: T1, Protein polybromo-1 (Homo sapiens, UniProt Q86U86); assay: Binding affinity to human PBRM1 bromodamian-5 (S645 to D766 residues) expressed in bacterial expression system by BROMOscan assay
[2] = Half life in human at 1 mg, po; type: ADME; details: in vivo
In short: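 Clinical PK in subjects with cancer after a single 1 mg oral dose, n = 3. Apparent clearance was reported as PO CLp/F in L/hr.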

[3] = target: Adenosine receptor A2b (Homo sapiens, UniProt P29275); assay: Antagonist activity at adenosine A2B receptor (unknown origin)
[4] = target: Histone acetyltransferase p300 (Homo sapiens, UniProt Q09472); assay: Binding affinity to human EP300 (A1040 to G1161 residues) expressed in bacterial expression system by BROMOscan assay
[5] = Intrinsic clearance in monkey hepatocytes; type: ADME, cell-based, Macaca mulatta, Hepatocyte; details: rhesus monkey, read-out: CLH (converted)
[6] = target: Adenosine receptor A1 (Homo sapiens) (UniProt P30542); assay: Displacement of [3H]-DPCPX from recombinant human adenosine A1 receptor expressed in CHO cells at 10 uM; type: cell-based
[7] = Fraction unbound in mouse plasma at 1 uM after 4 hrs by LC-MS/MS method; type: ADME, cell-free
[8] = target: SWI/SNF-related matrix-associated actin-dependent regulator of chromatin subfamily A member 4 (Homo sapiens, UniProt P51532); assay: Binding affinity to human SMARCA4 (A1448 to S1575 residues) expressed in bacterial expression system by BROMOscan assay
[9] = Intrinsic clearance in dog liver microsomes; type: ADME, Canis lupus familiaris, microsome; details: read-out: CLH (converted)
[10] = system: Mus musculus; assay: Plasma unbound clearance in mouse at 3 mg/kg, iv; type: ADME, organism-based; details: in vivo
In short: (§1)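 Mouse PK: 3 mg/kg IV and 10 mg/kg PO. Clearance is expressed unbound, Cl_p,u in L/hr/kg. AUC is unbound, in µM*hr. FaFg is computed as F/(1-Clp/Qh), with mouse liver blood flow Qh 5.2 L/hr/kg. Unbound plasma fraction was measured separately.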

[11] = system: Liver; assay: Unbound intrinsic clearance in rat liver microsomes at 10 uM preincubated for 5 mins followed by NADPH addition measured after 60 mins by HPLC-UV-MS analysis; type: ADME, microsome; details: 1 h
[12] = Intrinsic clearance in human liver microsomes at 10 uM preincubated for 5 mins followed by NADPH addition measured after 60 mins by HPLC-UV-MS analysis; type: ADME, microsome; details: read-out: CLH
[13] = Oral bioavailability in dog; type: ADME, organism-based, Canis lupus familiaris; details: in vivo
[14] = Intrinsic clearance in dog hepatocytes; type: ADME, cell-based, Canis lupus familiaris, Hepatocyte; details: read-out: CLH (converted)
[15] = Oral bioavailability in mouse at 10 mg/kg; type: ADME, organism-based; details: in vivo; in short: as §1
[16] = Oral bioavailability in human at 1 mg; type: ADME, organism-based; details: in vivo
In short: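 Human F (%) was estimated from observed F in preclinical species. It accompanies a clinical 1 mg oral dose given to cancer patients (n = 3).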

[17] = system: Liver; assay: Unbound intrinsic clearance in mouse liver microsomes; type: ADME, microsome
In short: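 Liver microsome stability is expressed as unbound intrinsic clearance, Cl_int,u, in L/hr/kg. Dextromethorphan served as the in-house low-clearance reference control and verapamil as the high-clearance reference control.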

[18] = target: T2, Bromodomain-containing protein 4 (Homo sapiens, UniProt O60885); assay: Binding affinity to N-terminal His6-tagged human BRD4 BD1 to BD2 (K57 to K550 residues) by isothermal titration calorimetry
[19] = Intrinsic clearance in rat liver microsomes at 10 uM preincubated for 5 mins followed by NADPH addition measured after 60 mins by HPLC-UV-MS analysis; type: ADME, microsome; details: read-out: CLH (converted)
[20] = Permeability in MDCK cells; type: ADME, cell-based, Canis lupus familiaris; details: dog, read-out: permeability
[21] = Plasma clearance in mouse at 3 mg/kg, iv; type: ADME, organism-based
[22] = system: Mus musculus; assay: Oral absorption in mouse at 10 mg/kg; type: ADME, organism-based; details: in vivo
In short: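 Oral absorption is expressed as FaFg, calculated as F/(1-Clp/Qh). Liver blood flow (Qh) was 5.2 L/hr/kg for mouse and 3.8 L/hr/kg for rat. Mouse dosing was 3 mg/kg IV and 10 mg/kg PO; rat dosing was 1 mg/kg IV and PO.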

[23] = target: Translocator protein (Homo sapiens, UniProt P30536); assay: Antagonist activity at peripheral benzodiazepine receptor (unknown origin)
[24] = Plasma clearance in rat at 1 mg/kg, iv; type: ADME, organism-based
[25] = Half life in po dosed monkey; type: ADME, organism-based, Macaca mulatta; details: rhesus monkey, in vivo
[26] = target: T2, Bromodomain-containing protein 4; assay: Inhibition of BRD4 in human H1299 cells assessed as decrease in HPV LCR-E2-EP400-mediated transcriptional repression after 24 hrs by Bright-Glo luciferase reporter gene assay; type: cell-based
[27] = target: T1, Protein polybromo-1; assay: Binding affinity to human PBRM1 bromodomain-2 (S178 to E291 residues) expressed in bacterial expression system by BROMOscan assay
[28] = target: Bromodomain and PHD finger-containing protein 3 (Homo sapiens, UniProt Q9ULD4); assay: Binding affinity to human BRPF3 (E588 to G701 residues) expressed in bacterial expression system by BROMOscan assay
[29] = target: Histone acetyltransferase KAT2A (Homo sapiens, UniProt Q92830); assay: Binding affinity to human GCN5L2 (E726 to K837 residues) expressed in bacterial expression system by BROMOscan assay
[30] = system: Liver; assay: Unbound intrinsic clearance in human liver microsomes at 10 uM preincubated for 5 mins followed by NADPH addition measured after 60 mins by HPLC-UV-MS analysis; type: ADME, microsome; details: 1 h
[31] = system: Rattus norvegicus; assay: Unbound AUC in rat at 1 mg/kg, po; details: in vivo
[32] = system: Mus musculus; assay: Toxicity in NOD.SCID mouse assessed as maximum mean body weight loss at 1 mg/kg, po qd for 25 days (reference value: 9%); type: organism-based; details: in vivo, 600 h
[33] = organism: Rattus norvegicus; assay: Drug excretion in rat using radiolabelled compound; type: ADME; details: in vivo
[34] = system: Mus musculus; assay: Unbound AUC in mouse at 10 mg/kg, po; type: ADME, organism-based; details: in vivo; in short: as §1

T1 sequence (Q86U86 whole entry, the tested form may be a part): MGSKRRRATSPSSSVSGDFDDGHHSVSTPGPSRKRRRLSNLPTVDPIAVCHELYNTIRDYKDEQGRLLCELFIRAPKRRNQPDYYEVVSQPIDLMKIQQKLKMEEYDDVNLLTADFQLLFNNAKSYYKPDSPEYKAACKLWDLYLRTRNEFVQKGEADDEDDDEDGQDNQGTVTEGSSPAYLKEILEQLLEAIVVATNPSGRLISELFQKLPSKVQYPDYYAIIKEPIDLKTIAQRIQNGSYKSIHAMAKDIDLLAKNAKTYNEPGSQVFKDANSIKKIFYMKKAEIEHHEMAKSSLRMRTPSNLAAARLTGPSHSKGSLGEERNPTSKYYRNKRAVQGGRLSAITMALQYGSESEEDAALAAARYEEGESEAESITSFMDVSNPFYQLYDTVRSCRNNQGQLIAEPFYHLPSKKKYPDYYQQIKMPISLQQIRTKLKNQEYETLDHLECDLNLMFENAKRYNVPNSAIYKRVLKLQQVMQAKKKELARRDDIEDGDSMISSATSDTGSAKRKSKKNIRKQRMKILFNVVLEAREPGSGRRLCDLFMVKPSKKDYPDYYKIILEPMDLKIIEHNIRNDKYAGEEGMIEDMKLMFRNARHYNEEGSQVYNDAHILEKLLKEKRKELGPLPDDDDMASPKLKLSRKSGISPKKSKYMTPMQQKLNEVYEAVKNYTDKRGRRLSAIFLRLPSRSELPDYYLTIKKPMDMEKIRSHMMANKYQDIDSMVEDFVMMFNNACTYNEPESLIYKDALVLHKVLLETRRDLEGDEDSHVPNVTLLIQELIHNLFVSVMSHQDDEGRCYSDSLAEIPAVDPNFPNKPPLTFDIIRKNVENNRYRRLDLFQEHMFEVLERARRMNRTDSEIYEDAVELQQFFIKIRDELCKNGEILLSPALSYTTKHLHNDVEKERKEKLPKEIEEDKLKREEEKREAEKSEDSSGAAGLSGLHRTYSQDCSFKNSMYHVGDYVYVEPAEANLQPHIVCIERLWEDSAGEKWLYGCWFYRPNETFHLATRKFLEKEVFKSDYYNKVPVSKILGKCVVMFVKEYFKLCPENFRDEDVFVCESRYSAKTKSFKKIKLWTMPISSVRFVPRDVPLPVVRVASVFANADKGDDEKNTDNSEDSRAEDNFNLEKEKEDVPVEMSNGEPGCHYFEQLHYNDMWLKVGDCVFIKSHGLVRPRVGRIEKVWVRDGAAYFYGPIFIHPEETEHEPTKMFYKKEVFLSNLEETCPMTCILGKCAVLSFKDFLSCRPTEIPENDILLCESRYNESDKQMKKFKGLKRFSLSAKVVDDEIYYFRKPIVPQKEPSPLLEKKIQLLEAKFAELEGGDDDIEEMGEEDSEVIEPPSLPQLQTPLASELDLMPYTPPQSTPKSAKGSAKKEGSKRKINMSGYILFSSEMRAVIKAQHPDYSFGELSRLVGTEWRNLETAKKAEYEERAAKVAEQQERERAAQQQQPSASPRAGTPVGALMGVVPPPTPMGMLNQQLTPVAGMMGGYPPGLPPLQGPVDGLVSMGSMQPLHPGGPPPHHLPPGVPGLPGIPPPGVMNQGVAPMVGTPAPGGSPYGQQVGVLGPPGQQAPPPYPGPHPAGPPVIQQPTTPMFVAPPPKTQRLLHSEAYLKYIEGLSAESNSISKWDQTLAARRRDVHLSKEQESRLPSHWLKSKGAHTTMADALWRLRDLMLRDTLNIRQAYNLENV
Histone acetyltransferase p300, sequence (Q09472 whole entry, the tested form may be a part): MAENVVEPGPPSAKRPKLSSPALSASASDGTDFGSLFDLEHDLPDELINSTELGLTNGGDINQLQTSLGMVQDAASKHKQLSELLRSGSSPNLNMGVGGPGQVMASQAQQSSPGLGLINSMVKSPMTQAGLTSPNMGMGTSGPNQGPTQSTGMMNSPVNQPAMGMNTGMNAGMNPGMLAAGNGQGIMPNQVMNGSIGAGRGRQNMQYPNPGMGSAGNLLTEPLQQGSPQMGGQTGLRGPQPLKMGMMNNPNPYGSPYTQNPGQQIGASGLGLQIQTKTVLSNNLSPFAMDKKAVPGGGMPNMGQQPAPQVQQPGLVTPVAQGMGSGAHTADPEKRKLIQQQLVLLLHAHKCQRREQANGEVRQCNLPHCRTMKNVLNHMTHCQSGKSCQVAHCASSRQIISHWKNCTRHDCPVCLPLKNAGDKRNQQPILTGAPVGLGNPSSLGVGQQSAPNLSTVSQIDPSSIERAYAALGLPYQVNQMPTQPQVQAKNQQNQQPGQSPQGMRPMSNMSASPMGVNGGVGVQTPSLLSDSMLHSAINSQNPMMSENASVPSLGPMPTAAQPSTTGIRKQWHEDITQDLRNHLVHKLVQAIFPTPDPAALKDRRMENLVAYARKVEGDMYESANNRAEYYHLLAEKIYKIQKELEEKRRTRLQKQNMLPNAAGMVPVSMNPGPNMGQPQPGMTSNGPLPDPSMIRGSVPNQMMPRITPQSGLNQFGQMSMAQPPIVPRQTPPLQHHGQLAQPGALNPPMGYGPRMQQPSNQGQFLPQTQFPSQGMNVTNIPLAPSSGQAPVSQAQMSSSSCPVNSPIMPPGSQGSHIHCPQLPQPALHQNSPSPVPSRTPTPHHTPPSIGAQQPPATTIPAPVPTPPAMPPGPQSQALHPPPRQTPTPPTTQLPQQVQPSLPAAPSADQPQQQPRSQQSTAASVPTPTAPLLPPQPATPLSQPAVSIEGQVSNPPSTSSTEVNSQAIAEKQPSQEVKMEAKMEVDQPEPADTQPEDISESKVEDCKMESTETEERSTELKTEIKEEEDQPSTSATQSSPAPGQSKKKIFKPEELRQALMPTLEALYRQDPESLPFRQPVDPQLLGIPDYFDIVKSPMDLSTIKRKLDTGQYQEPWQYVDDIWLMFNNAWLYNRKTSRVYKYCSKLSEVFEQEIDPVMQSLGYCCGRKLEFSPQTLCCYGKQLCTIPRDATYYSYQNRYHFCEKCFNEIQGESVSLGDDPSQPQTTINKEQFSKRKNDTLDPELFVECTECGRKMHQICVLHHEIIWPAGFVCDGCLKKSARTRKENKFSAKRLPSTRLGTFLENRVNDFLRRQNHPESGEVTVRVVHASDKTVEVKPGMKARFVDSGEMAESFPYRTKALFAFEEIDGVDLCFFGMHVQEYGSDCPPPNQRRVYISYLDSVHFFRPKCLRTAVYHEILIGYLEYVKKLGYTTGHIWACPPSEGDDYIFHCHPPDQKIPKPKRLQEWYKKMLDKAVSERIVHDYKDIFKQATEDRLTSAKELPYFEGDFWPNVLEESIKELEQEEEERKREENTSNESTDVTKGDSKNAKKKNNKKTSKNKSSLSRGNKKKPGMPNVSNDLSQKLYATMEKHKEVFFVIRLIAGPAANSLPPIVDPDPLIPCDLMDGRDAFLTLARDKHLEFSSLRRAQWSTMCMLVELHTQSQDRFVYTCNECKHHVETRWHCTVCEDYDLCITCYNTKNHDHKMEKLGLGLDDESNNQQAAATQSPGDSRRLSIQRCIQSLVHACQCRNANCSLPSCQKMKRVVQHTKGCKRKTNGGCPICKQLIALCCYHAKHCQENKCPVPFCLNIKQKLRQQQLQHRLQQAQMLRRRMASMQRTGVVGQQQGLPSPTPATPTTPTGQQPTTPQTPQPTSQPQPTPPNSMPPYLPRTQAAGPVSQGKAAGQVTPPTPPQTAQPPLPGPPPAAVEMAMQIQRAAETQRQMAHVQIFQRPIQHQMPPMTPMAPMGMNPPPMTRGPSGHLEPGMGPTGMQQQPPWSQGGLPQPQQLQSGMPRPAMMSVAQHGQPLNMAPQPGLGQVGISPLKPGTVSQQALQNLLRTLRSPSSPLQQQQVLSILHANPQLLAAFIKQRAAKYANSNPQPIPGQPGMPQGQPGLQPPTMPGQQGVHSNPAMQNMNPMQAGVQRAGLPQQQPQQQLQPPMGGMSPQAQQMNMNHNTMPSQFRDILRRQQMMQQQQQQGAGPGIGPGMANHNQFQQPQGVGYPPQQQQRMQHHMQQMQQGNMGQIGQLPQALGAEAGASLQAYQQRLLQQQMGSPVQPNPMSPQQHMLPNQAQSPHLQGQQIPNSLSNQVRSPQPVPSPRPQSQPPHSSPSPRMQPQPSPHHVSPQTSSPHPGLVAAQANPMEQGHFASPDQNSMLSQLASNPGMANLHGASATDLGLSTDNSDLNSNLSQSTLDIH
Histone acetyltransferase KAT2A, sequence (Q92830 whole entry, the tested form may be a part): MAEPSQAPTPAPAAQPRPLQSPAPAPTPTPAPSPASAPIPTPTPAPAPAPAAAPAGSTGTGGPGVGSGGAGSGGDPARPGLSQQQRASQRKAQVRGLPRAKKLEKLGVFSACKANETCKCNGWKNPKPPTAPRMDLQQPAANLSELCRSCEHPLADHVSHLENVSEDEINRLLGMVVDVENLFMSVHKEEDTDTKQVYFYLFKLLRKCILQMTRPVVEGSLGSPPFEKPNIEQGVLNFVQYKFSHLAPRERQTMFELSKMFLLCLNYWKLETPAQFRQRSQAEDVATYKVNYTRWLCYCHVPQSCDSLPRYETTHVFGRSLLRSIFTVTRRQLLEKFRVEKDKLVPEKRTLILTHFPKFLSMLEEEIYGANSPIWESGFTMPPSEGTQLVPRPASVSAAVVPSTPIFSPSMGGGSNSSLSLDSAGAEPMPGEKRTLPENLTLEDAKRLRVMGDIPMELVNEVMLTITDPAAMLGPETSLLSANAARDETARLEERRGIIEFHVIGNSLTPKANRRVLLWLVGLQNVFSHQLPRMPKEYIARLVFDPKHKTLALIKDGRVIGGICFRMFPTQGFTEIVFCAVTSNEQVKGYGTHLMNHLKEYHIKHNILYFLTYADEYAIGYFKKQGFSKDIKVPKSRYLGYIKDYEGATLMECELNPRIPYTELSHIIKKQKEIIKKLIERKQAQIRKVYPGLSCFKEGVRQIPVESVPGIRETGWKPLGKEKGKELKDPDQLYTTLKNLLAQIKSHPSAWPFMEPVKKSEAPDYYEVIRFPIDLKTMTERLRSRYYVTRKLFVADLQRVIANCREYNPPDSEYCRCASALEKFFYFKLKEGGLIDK
Translocator protein, sequence (P30536 whole entry): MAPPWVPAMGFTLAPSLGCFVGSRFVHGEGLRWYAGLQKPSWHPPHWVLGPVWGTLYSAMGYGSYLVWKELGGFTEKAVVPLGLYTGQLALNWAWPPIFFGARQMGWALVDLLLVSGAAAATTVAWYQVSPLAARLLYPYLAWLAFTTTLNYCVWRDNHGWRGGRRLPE

CCS(=O)(=O)Nc1ccc(Oc2ccc(F)cc2F)c(-c2cn(C)c(=O)c3[nH]ccc23)c1 [MIVEBRESIB]
Kd [1]: > 1000 nM
half-life [2]: 25.1 h
IC50 [3]: 2600 nM
Kd [4]: 87 nM
CLint scaled [5]: 51.7 mL/min/kg
inhibition [6]: 97%
fraction unbound at 4 h, 1 µM [7]: 0.02
Kd [8]: > 1000 nM
CLint scaled [9]: 51.7 mL/min/kg
clearance [10]: 317 mL/min/kg
CL free [11]: < 81.7 mL/min/kg
CLint scaled at 10 µM [12]: < 25 mL/min/kg
bioavailability [13]: 41%
CLint scaled [14]: 35 mL/min/kg
bioavailability [15]: 68 to 83%
bioavailability [16]: 50%
CL free [17]: 550 mL/min/kg
Kd [18]: < 10 nM
CLint scaled at 10 µM [19]: 66.7 mL/min/kg
Papp [20]: 29 ×10⁻⁶ cm/s
clearance [21]: 8.33 mL/min/kg
FaFg [22]: 0.9
IC50 [23]: 800 nM
clearance [24]: 10 mL/min/kg
half-life [25]: 4.4 h
EC50 [26]: 20 nM
Kd [27]: > 1000 nM
Kd [28]: > 1000 nM
Kd [29]: > 1000 nM
CL free [30]: < 48.3 mL/min/kg
fAUC [31]: 0.27 µM·h
Activity [32]: 6%
Drug excretion [33]: 76 %ID
fAUC [34]: 0.63 µM·h
